Values after ≈ are worked out from the molar mass of the structure shown. Residues, ends and D or L forms follow the SMILES beside them. *: point of attachment. βNA = c1ccc2cc(N*)ccc2c1

The first experiment concerns Escherichia coli. The experiment in a line: Antibacterial activity against Escherichia coli strain ATCC 25922. The format is functional.
Conditions: not given
Turning to `Clc1ccc(Cl)c(CCC2CCCNC2)c1` (configuration not stated), it took 128 µg/mL (≈ 496 µM) to inhibit growth (MIC).
As to `Cl.F[C@@H]1CCNC[C@H]1CCc1cc(Br)ccc1Cl`, the MIC was 64 µg/mL.
As to `Cl.FC1=C(Cc2cc(Br)ccc2Cl)CNCC1`, the MIC came out at 128 µg/mL.
With `Cl.Clc1ccc(Br)cc1CCC1CCCNC1` (configuration not stated), the MIC was 128 µg/mL.
`Cl.OC1CCNC[C@@H]1Cc1cc(Br)ccc1Cl` (some centres not stated) came in with an MIC above 256 µg/mL.
In turn, `Cl.O[C@H]1CCNC[C@@H]1Cc1cc(Br)ccc1Cl` returned an MIC above 256 µg/mL.
`Cl.Clc1ccc(Br)cc1CC1=CCCNC1` yielded an MIC of 256 µg/mL.
The same measure, in the same setting: as for `Cl.F[C@H]1CCNC[C@@H]1Cc1cc(Br)ccc1Cl`, the figure is 256 µg/mL; as for `Cl.O=C1CCNCC1Cc1cc(Br)ccc1Cl` (configuration not stated), above 256 µg/mL; as for `c1ccc(CCC2CCCNC2)cc1` (configuration not stated), above 128 µg/mL.
As to `Cl.Clc1ccc(Br)cc1/C=C/C1CCCNC1` (configuration not stated), the MIC is 64 µg/mL.
With `N#Cc1ccc(CCC2CCCNC2)cc1` (configuration not stated), the minimum inhibitory concentration (MIC) is above 128 µg/mL.
Regarding `CCOc1ccc(CCC2CCCNC2)cc1` (configuration not stated), the MIC was above 128 µg/mL.
For the compound `Cc1ccc(C)c(CCC2CCCNC2)c1` (configuration not stated), the MIC was above 128 µg/mL.
On the same count and under the same terms, for `COc1ccccc1-c1ccc(CCC2CCCNC2)c(Cl)c1` (configuration not stated) the value was 64 µg/mL (≈ 194 µM).
As for `Clc1ccc(CCC2CCCNC2)cc1Cl` (configuration not stated), 128 µg/mL (≈ 496 µM) was the least that counted as inhibitory (MIC).
As for `Clc1cccc(Cl)c1CCC1CCCNC1` (configuration not stated), the MIC was above 128 µg/mL.
On to `FC(F)(F)c1cc(CCC2CCCNC2)cc(C(F)(F)F)c1` (configuration not stated), for which the lowest concentration to inhibit growth (MIC) was 64 µg/mL (≈ 197 µM).
Same read-out and setting: for `N=C(N)NCCC[C@H](NC(=O)[C@@H](N)Cc1ccccc1)C(=O)Nc1ccc2ccccc2c1` [PABETAN] (H-Phe-Arg-βNA) the value was 256 µg/mL (≈ 573 µM).

The test system of the next experiment is Staphylococcus aureus. In words: Antibacterial activity against Staphylococcus aureus strain ATCC 29213.
Conditions: not given
The format is functional.
Compound `Clc1ccc(Cl)c(CCC2CCCNC2)c1` (configuration not stated) gave an MIC of 64 µg/mL (≈ 248 µM).
The same measure, in the same setting: for `Cl.F[C@@H]1CCNC[C@H]1CCc1cc(Br)ccc1Cl` the value was 64 µg/mL.
Compound `Cl.FC1=C(Cc2cc(Br)ccc2Cl)CNCC1` gave an MIC above 128 µg/mL.
Consider `Cl.Clc1ccc(Br)cc1CCC1CCCNC1` (configuration not stated), for which the MIC amounted to 64 µg/mL.
Compound `Cl.OC1CCNC[C@@H]1Cc1cc(Br)ccc1Cl` (some centres not stated) yielded a minimum inhibitory concentration (MIC) above 128 µg/mL.
For `Cl.O[C@H]1CCNC[C@@H]1Cc1cc(Br)ccc1Cl`, the MIC was above 128 µg/mL.
With `Cl.Clc1ccc(Br)cc1CC1=CCCNC1`, the minimum inhibitory concentration (MIC) stood at 128 µg/mL.
On to `Cl.F[C@H]1CCNC[C@@H]1Cc1cc(Br)ccc1Cl`, for which the MIC was above 125 µg/mL.
In the case of `Cl.O=C1CCNCC1Cc1cc(Br)ccc1Cl` (configuration not stated), the minimum inhibitory concentration (MIC) is above 128 µg/mL.
Still for that read-out and setting: as for `c1ccc(CCC2CCCNC2)cc1` (configuration not stated), the figure is above 128 µg/mL; as for `Cl.Clc1ccc(Br)cc1/C=C/C1CCCNC1` (configuration not stated), 32 µg/mL; as for `N#Cc1ccc(CCC2CCCNC2)cc1` (configuration not stated), above 128 µg/mL.
For `CCOc1ccc(CCC2CCCNC2)cc1` (configuration not stated), the MIC is above 128 µg/mL.
Compound `Cc1ccc(C)c(CCC2CCCNC2)c1` (configuration not stated) displayed a minimal inhibitory concentration (MIC) above 128 µg/mL.
As for `COc1ccccc1-c1ccc(CCC2CCCNC2)c(Cl)c1` (configuration not stated), the MIC is 32 µg/mL (≈ 97 µM).
Regarding `Clc1ccc(CCC2CCCNC2)cc1Cl` (configuration not stated), the MIC was determined as 128 µg/mL (≈ 496 µM).
`Clc1cccc(Cl)c1CCC1CCCNC1` (configuration not stated) gave an MIC above 128 µg/mL.
Turning to `FC(F)(F)c1cc(CCC2CCCNC2)cc(C(F)(F)F)c1` (configuration not stated), the MIC worked out at 64 µg/mL (≈ 197 µM).

The subject of the next experiment is Escherichia coli. In words: Inhibitory activity against accumulation of [14C]-labeled Linezolid within wild-type Escherichia coli K12 cells. The format is functional, cell-based. To be noted: K-12, K12. In short, it runs like this: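 E. coli K12 grown at 37 °C in LB + 0.2% glucose, rinsed twice, resuspended to OD530 8.0 in 50 mM KPO4 pH 7.0, 1 mM MgSO4, 0.2% glucose. Preincubated 10 min at 37 °C, inhibitor added for 30 min, then 14C-linezolid (30 µM final) 15 min. Cells spun through an oil cushion and scintillation counted. IC50 is half-maximal accumulation relative to 100 µM CCCP control.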
As to `Clc1ccc(Cl)c(CCC2CCCNC2)c1` (configuration not stated), the IC50 worked out at 195 µM.
Consider `Cl.F[C@@H]1CCNC[C@H]1CCc1cc(Br)ccc1Cl`, for which the IC50 was 90 µM.
The same measure, in the same setting: as for `Cl.FC1=C(Cc2cc(Br)ccc2Cl)CNCC1`, the figure is 480 µM; as for `Cl.Clc1ccc(Br)cc1CCC1CCCNC1` (configuration not stated), 185 µM; as for `Cl.OC1CCNC[C@@H]1Cc1cc(Br)ccc1Cl` (some centres not stated), above 900 µM.
`Cl.O[C@H]1CCNC[C@@H]1Cc1cc(Br)ccc1Cl` displayed an IC50 above 900 µM.
In turn, `Cl.Clc1ccc(Br)cc1CC1=CCCNC1` displayed an IC50 of 600 µM.
Consider `Cl.F[C@H]1CCNC[C@@H]1Cc1cc(Br)ccc1Cl`, for which the IC50 is above 900 µM.
The compound `Cl.O=C1CCNCC1Cc1cc(Br)ccc1Cl` (configuration not stated) came in with an IC50 above 900 µM.
As to `F[C@H]1CCNC[C@@H]1CCCc1cc(Br)ccc1Cl`, inhibition was half-maximal at 400 µM (IC50).
On to `c1ccc(CCC2CCCNC2)cc1` (configuration not stated), for which the IC50 is above 900 µM.
`Cl.Clc1ccc(Br)cc1/C=C/C1CCCNC1` (configuration not stated) had an IC50 of 140 µM.
As to `N#Cc1ccc(CCC2CCCNC2)cc1` (configuration not stated), the IC50 is above 900 µM.
Consider `CCOc1ccc(CCC2CCCNC2)cc1` (configuration not stated), for which the IC50 is above 900 µM.
Compound `Cc1ccc(C)c(CCC2CCCNC2)c1` (configuration not stated) showed an IC50 above 900 µM.
`COc1ccccc1-c1ccc(CCC2CCCNC2)c(Cl)c1` (configuration not stated): the IC50 is above 900 µM.
Consider `Clc1ccc(CCC2CCCNC2)cc1Cl` (configuration not stated), for which the midpoint of inhibition, the IC50, lay at 200 µM.
For the compound `Clc1cccc(Cl)c1CCC1CCCNC1` (configuration not stated), the IC50 was 290 µM.
Compound `FC(F)(F)c1cc(CCC2CCCNC2)cc(C(F)(F)F)c1` (configuration not stated) displayed a half-maximal inhibitory concentration (IC50) of 300 µM.
`N=C(N)NCCC[C@H](NC(=O)[C@@H](N)Cc1ccccc1)C(=O)Nc1ccc2ccccc2c1` [PABETAN] (H-Phe-Arg-βNA): the midpoint of inhibition, the IC50, lay at 730 µM.

Broadly, the MIC is the smallest concentration in the dilution series that meets the test's criterion for growth inhibition. In general, IC50 refers to the concentration that gives 50% inhibition. Read a low IC50 as greater potency.

These data come from ChEMBL document CHEMBL1134147, “3-Arylpiperidines as potentiators of existing antibacterial agents” (Bioorg Med Chem Lett, 2001).
